Active and inactive are the calls of the source. The rule behind the calls is not given here.
What was measured:
[1] = target: T1, Glycogen phosphorylase, liver form (Homo sapiens, UniProt P06737); experiment: (§1) Competitive inhibition of His6-tagged human liver glycogen phosphorylase-a expressed in Escherichia coli BL21 Gold (DE3) assessed as release of inorganic phosphate using varying levels of glucose-1-phosphate and constant concentration of AMP and glycogen measured after 1 min by Dixon plot method
T1 sequence (P06737 whole entry): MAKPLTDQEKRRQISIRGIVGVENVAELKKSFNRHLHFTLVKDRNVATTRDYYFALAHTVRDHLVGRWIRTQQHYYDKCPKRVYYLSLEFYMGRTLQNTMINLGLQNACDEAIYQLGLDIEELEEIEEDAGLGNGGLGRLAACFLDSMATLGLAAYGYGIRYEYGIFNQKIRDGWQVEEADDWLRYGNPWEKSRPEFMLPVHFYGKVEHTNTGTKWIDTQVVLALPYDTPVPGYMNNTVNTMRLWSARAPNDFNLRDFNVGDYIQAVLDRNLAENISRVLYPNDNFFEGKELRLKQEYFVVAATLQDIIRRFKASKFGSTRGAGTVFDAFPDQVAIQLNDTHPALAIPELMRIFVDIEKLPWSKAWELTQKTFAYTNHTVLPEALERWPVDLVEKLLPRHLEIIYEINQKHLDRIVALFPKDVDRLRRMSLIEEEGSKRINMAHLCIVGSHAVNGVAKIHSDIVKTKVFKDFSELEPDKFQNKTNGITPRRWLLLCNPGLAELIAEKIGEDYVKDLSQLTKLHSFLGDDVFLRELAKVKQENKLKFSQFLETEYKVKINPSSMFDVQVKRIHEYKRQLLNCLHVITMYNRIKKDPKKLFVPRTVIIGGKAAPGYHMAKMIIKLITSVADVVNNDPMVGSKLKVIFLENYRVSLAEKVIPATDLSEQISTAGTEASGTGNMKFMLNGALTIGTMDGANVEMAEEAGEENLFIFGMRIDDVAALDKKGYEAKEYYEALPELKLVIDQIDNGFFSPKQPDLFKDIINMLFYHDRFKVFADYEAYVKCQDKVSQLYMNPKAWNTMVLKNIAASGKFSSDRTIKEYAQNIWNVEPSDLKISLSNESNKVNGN

[2] = target: T2, Glycogen phosphorylase, muscle form (Oryctolagus cuniculus, UniProt P00489); experiment: Competitive inhibition of rabbit muscle glycogen phosphorylase-a assessed as release of inorganic phosphate using varying levels of glucose-1-phosphate and constant concentration of AMP and glycogen measured after 1 min by Dixon plot method
T2 sequence (P00489 whole entry): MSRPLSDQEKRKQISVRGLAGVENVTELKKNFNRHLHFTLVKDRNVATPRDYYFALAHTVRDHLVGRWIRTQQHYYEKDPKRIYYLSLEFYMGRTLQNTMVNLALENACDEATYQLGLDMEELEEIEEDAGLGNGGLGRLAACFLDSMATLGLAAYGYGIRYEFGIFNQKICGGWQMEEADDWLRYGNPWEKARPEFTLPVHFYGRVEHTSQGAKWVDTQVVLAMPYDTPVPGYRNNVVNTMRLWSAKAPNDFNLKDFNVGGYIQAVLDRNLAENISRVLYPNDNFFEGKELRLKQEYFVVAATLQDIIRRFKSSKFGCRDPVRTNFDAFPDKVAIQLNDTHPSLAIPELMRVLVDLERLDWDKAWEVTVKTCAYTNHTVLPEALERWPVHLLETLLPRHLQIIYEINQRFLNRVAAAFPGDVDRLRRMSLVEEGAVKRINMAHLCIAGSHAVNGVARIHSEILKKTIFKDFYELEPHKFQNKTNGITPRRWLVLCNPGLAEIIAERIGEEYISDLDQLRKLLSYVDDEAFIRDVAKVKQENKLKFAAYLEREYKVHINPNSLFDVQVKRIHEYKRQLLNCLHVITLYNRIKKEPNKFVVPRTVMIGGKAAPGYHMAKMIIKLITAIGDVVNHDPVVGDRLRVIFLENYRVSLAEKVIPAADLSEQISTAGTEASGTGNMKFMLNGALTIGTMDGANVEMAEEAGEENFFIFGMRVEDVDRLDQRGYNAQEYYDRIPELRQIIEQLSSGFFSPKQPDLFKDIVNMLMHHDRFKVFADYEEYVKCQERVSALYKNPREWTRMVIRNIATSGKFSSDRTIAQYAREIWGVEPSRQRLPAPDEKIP
In short: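 Rabbit muscle GPa was made by phosphorylating rmGPb with a truncated catalytic γ subunit of rabbit muscle phosphorylase kinase. It was assayed in 30 mM imidazole/HCl pH 6.8 containing 60 mM KCl, 0.6 mM EDTA, 0.6 mM DTT and 0.2% w/v glycogen, with Glc-1-P and inhibitor both varied. Initial velocities were calculated from pseudo-first order rate constants.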

[3] = target: T3, Glycogen phosphorylase, liver form (Homo sapiens) (UniProt P06737); experiment: as §1, with “Lineweaver-Burk” for “Dixon”; format: tissue-based
T3 sequence (whole entry): T1 sequence (P06737 whole entry)

[4] = target: T2, Glycogen phosphorylase, muscle form; experiment: Competitive inhibition of rabbit muscle glycogen phosphorylase-b in presence of varying glucose-1-phosphate levels and AMP
[5] = target: T2, Glycogen phosphorylase, muscle form; experiment: Inhibition of rabbit muscle glycogen phosphorylase-b assessed as release of inorganic phosphate from glucose-1-phosphate in presence of AMP and glycogen
In short: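 Isolated rabbit skeletal muscle GPb was assayed in 30 mM imidazole/HCl pH 6.8 with 60 mM KCl, 0.6 mM EDTA and 0.6 mM DTT. […] Initial velocities were derived from pseudo-first order rate constants.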

Ki [1] [µM]	Ki [2] [µM]	inhibition [3]	Ki [4] [µM]	IC50 [5] [µM]	SMILES
0.026	0.065	Active			OC[C@H]1O[C@@H](c2nc(-c3ccc4ccccc4c3)c[nH]2)[C@H](O)[C@@H](O)[C@@H]1O
			5.1		O=C1CNC(=S)N1 [THIOHYDANTOIN]
4280					OC[C@H]1O[C@H](O)[C@H](O)[C@@H](O)[C@@H]1O
				625	OC[C@H]1O[C@@H](c2cc3ccccc3[nH]2)[C@H](O)[C@@H](O)[C@@H]1O
0.156	0.226	Active			OC[C@H]1O[C@@H](c2nc(-c3ccccc3)c[nH]2)[C@H](O)[C@@H](O)[C@@H]1O

Reference: ChEMBL document CHEMBL3872223, “Synthetic, enzyme kinetic, and protein crystallographic studies of C-β-d-glucopyranosyl pyrroles and imidazoles reveal and explain low nanomolar inhibition of human liver glycogen phosphorylase” (Eur J Med Chem, 2016)
